Assays:
Pf20S β1 = Pf20S β1 (Plasmodium falciparum, UniProt Q8I0U7+Q8I6T3); test: Pf20S β1 subunit activity/inhibition assay, fluorogenic substrate Ac-nPnD-amc; format: biochemical
c20S β2 = c20S β2 (Homo sapiens, UniProt P49720+Q99436); test: Human c20S β2 inhibition assay, fluorogenic substrate Z-VLR-amc; format: biochemical
Pf20S β5 subunit = test: Gel-based competition with activity-based probe Me4BodipyFL-Ahx3Leu3VS, β5 band; format: biochemical, Plasmodium falciparum; details: preincubation of recombinant Pf20S with inhibitor before probe; denaturing gel
Summary of the method: (§1)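 Baculovirus-expressed Pf20S from Sf9 cells, purified by Streptactin affinity and size exclusion, preincubated with test compound. Then 2 μM Me4BodipyFL-Ahx3Leu3VS added, 16 h at room temperature. Samples heated 5 min at 99°C in LDS buffer with 250 μM DTT, run on 12% Bis-Tris gel in MOPS SDS buffer at 120 V. Imaged at 470 nm excitation / 530 nm emission; bands quantified densitometrically.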

Pf20S β2 subunit = test: Gel-based competition with activity-based probe Me4BodipyFL-Ahx3Leu3VS, β2 band; format: biochemical, Plasmodium falciparum; details: preincubation of recombinant Pf20S with inhibitor before probe; denaturing gel
Summary of the method: as §1

Pf20S β2 = Pf20S β2 (Plasmodium falciparum, UniProt Q8I261+Q8I6T3); test: Pf20S β2 subunit activity/inhibition assay, fluorogenic substrate Z-VLR-amc; format: biochemical
Pf20S β2, sequence (Q8I6T3 42-270): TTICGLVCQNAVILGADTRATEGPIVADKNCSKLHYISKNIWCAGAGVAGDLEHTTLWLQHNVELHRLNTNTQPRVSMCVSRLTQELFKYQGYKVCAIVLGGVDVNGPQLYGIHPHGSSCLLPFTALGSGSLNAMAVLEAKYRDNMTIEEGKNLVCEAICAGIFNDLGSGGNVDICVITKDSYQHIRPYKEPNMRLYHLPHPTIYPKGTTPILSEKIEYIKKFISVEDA
Pf20S β2, sequence (Q8I261 1-218): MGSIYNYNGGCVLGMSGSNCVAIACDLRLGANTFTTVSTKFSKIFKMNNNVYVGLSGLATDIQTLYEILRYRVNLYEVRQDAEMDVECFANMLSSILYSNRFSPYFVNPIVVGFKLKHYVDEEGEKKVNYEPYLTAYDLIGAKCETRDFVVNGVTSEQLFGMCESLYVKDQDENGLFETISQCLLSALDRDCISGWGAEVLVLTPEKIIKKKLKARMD
Pf20S β2, sequence (Q06323 whole entry partner): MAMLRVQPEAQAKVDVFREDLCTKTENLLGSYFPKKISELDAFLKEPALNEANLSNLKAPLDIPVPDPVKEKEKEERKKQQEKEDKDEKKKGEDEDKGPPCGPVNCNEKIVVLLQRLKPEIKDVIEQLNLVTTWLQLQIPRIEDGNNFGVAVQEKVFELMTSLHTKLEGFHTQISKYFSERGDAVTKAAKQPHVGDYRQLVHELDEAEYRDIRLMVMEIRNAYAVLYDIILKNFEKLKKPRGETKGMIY

Pf20S β5 = Pf20S β5 (Plasmodium falciparum, UniProt A0A5K1K7U1+Q8IJT1); test: Pf20S β5 subunit activity/inhibition assay, fluorogenic substrate Ac-FNKL-amc; format: biochemical; details: 200 nM PA28α
Pf20S β5, sequence (Q8IJT1 61-271): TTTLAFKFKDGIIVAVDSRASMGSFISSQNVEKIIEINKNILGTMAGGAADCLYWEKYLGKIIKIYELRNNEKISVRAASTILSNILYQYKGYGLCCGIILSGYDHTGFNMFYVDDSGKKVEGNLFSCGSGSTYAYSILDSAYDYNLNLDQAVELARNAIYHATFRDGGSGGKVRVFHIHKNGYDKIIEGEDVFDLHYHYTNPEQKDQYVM
Pf20S β5, sequence (A0A5K1K7U1 29-240): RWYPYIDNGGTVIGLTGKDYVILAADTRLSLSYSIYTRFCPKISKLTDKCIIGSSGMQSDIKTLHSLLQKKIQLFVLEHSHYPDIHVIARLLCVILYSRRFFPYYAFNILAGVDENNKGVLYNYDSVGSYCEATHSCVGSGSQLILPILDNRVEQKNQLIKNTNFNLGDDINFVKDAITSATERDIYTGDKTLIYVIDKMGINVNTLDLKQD
Pf20S β5, sequence (Q06323 whole entry partner): as the sequence (Q06323 whole entry partner) above

[1] = molecular target: incorrectly assembled half-Pf20S (immature half proteasome with Ump1) (Plasmodium falciparum) (UniProt Q8I6T3); test: cryo-EM structure

Pf20S β1, sequence (Q8I0U7 31-282): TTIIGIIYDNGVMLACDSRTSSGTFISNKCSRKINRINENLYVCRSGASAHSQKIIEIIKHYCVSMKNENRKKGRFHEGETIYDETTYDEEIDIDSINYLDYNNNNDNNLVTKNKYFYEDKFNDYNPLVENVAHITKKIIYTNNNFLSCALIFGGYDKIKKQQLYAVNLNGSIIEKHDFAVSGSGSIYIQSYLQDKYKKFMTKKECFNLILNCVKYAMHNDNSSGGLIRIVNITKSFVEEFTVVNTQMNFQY
Pf20S β1, sequence (Q8I6T3 42-270): as the sequence (Q8I6T3 42-270) above
Pf20S β1, sequence (Q06323 whole entry partner): as the sequence (Q06323 whole entry partner) above

## C[C@@]12OC(=O)[C@]1([C@@H](O)[C@@H]1C=CCCC1)NC(=O)[C@@H]2CCCl [Marizomib]
Pf20S β1; time-course, Fig. 3b
  inhibition of Pf20S-mediated cleavage of Ac-nPnD-amc (β1 activity): inhibited
c20S β2
  IC50: ~300 nM
Pf20S β5 subunit
  effect on probe labeling of β5 (lower, 23 kDa) band: eliminated the labeling of both bands
Pf20S β2 subunit
  effect on probe labeling of β2 (upper, 25 kDa) band: eliminated the labeling of both bands

## Ac-Phe-Arg-Ser-Arg-epoxyketone [FRSR-ek]
Pf20S β2; Fig. S4
  inhibition of Pf20S activity with Z-VLR-amc (β2 substrate): effectively inhibited

## PA28α: human proteasome activator subunit 1 alpha, produced recombinantly in E. coli
Pf20S β5
  increase of Pf20S β5 subunit activity: 8 fold
Pf20S β2; 200 nM PA28α, Z-VLR-amc
  increase of Pf20S β2 subunit activity: 2 fold
Pf20S β1; 200 nM PA28α, Ac-nPnD-amc
  increase of Pf20S β1 subunit activity: 4 fold

## incorrectly assembled half-Pf20S (immature half proteasome with Ump1) (from UniProt Q8I6T3 1-270; Q8IJT1 1-271; Q7K6A9 1-265) (complex)
[1]
  stoichiometry N: 2
